In the library only some 3.1% were active in any assay of this set; here they are far more common.
KCNQ1 block: inhibitors of human KCNQ1 potassium channel. P51787. 310,000 compounds, 1.3% hits. CHO-K1 KCNQ1, FluxOR thallium flux fluorescence; hits give high values. B-score at 10 µM. AID 2642;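 active = compounds whose thallium flux B-score, printed positive for inhibition, exceeds three library SD while starting fluorescence stays within three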;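 also: channel opened by potassium depolarization with thallium stimulus after 20 min compound exposure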
KCNK9 inh: inhibitors of human KCNK9 two-pore domain potassium channel. HEK293 KCNK9, FluxOR thallium flux fluorescence; hits give low values. 310,000 compounds, 1.2% hits. B-score at 10 µM;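 active = ratio B-score over 3 SD below the library mean, with starting fluorescence within 5 SD of its mean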;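 also: negative B-score means less thallium flux so channel inhibition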
Target sequence (Q9NPC2 whole entry, looked up, the tested form may be a part): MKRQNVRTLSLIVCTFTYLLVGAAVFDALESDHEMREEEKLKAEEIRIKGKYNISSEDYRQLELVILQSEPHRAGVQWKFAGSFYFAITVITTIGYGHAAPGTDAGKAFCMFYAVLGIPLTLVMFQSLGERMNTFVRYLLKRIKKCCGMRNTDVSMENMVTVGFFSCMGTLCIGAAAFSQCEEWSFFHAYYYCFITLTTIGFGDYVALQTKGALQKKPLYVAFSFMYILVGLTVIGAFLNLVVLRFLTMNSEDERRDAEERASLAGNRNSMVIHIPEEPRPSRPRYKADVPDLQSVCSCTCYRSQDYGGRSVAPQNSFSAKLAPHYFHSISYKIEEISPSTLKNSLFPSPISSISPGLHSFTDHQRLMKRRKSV
KCNK3 inh: human KCNK3 channel inhibition, primary screen | CHO-KCNK3 thallium flux, FluxOR fluorescence; hits give low values | 340,000 compounds, 0.84% hits | O14649 | B-score at 10 µM;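 active = B-score under library mean minus 4 SD, starting fluorescence ratio at most library mean plus 5 SD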;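 also: more negative B-score means stronger inhibition of thallium flux through KCNK3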
hERG rescue: compounds protecting human hERG from proarrhythmic drug block; CHO-hERG, FluxOR thallium flux, dofetilide IC70 present; 310,000 compounds, 0.51% hits; AID 1511; activation (rescue from dofetilide block), less the hit threshold, % at 10 µM;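 active = activation above the mean of controls blocked by dofetilide plus 5 SD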;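 also: thallium influx through hERG after potassium depolarization seen as dye fluorescence rise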
KCNQ1 act: potentiators or activators of human KCNQ1 potassium channel. P51787. CHO-K1 KCNQ1, thallium flux FluxOR fluorescence; hits give high values. B-score at 10 µM. 310,000 compounds, 0.35% hits. AID 2648;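 active = fluorescence ratio B-score, a plate-corrected score, at least three library SD, with initial intensity B-score within 5 SD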
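Assay system: stable KCNQ1 CHO-K1 line; medium: assay buffer, equal DMSO in all wells; timing: 90 min dye loading and 20 min compound exposure, both at room temperature; technique: kinetic FluxOR thallium fluorescence, 10-s 1-Hz baseline, 110-s post-stimulus read; read-out basis: B score of baseline-normalized fluorescence ratio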
Starred values were filed as active, the others as inactive; i = inactive; nt = no result given.

SMILES | KCNQ1 block | KCNK9 inh | KCNK3 inh | hERG rescue | KCNQ1 act
Cc1onc(-c2ccccc2)c1C(=O)N(CC(C)C)c1c(N)n(CC(C)C)c(=O)[nH]c1=O | nt | nt | i | nt | nt
O=C(O)COc1ccccc1/C=N/NC(=O)COc1ccc(-c2ccccc2)cc1 | i | i | i | -13 | i
O=C(CCC(=O)c1cccs1)OCc1nc2ccccc2s1 | i | i | i | -7 | i
O=C(c1ccco1)c1coc2c1cc(O)c1ccccc12 | i | i | i | -14 | i
Cc1oc2c(cc(NS(=O)(=O)c3ccc4c5c(cccc35)C(=O)N4)c3ccccc32)c1C(=O)OC(C)C | i | -7.6* | i | -11 | i
CCN1C(=O)/C(=C2\SC(=S)N(NC(=O)c3ccccc3O)C2=O)c2ccccc21 | 10* | i | i | -26 | i
COC(=O)C1=C(C(=O)OC)[C@@H]2N(Cc3ccccc3)c3ccccc3[C@@]23C[C@@H](C(=O)OC)N(C(=O)C2CCC2)C3=N1 | i | -7.7* | nt | -5 | i
COc1ccc(-c2csc3ncnc(N4CCN(c5cccc(Cl)c5)CC4)c23)cc1 | 6* | i | i | -16 | i
CCN(CC(=O)Nc1cc(S(=O)(=O)N2CCOCC2)ccc1Cl)Cc1ccccc1 | nt | nt | i | nt | nt
CN(C)S(=O)(=O)c1cccc(NC(=S)NN=C(Cc2ccccc2)Cc2ccccc2)c1 | i | i | i | -4 | i
O=C(Nc1cccc(Oc2ccc(C(=O)O)c(C(=O)O)c2)c1)c1ccc(-c2ccccc2)cc1 | i | i | i | -10 | i
CCC/C=C(\CCC)C(NC(=O)OCC(C)C)c1ccc(C(=O)OC)cc1 (stereo not drawn) | 9* | i | i | -8 | i
COc1ccc(Br)cc1/C=N/N1CCN(Cc2ccccc2Cl)CC1 | 8* | i | i | -1 | i
O=C1OC(c2ccccc2)(c2cc(Br)ccc2O)c2ccccc21 (stereo not drawn) | nt | nt | -9.8* | nt | nt
CN(C)c1ccc(/C=C/c2ccc3c4ccccc4ccc3[n+]2-c2ccccc2)cc1 | nt | nt | -16* | nt | nt
Cc1ccc(NS(=O)(=O)c2c(C)[nH]c(C)c2C(=O)N2CCCCC2)cc1F | i | i | i | -6 | i
CN(C)C(CNC(C(=O)Nc1ccc([N+](=O)[O-])cc1Br)c1ccccc1)c1ccccc1 (stereo not drawn) | 9* | i | i | -13 | i
CN(CC(=O)Nc1ccc(F)cc1)C(=O)CSc1nnc(Cc2ccccc2)o1 | nt | nt | i | nt | nt
O=C(c1ccco1)N1CCN(S(=O)(=O)c2cccc(Cl)c2)CC1 | i | i | i | -2 | i
Cc1ccc(CN2CC(C(=O)NCCC3=CCCCC3)CC2=O)cc1 (stereo not drawn) | nt | nt | i | nt | nt
O=c1c(/C=C(\O)c2ccccc2)nc2ccccc2n1-c1ccccc1 | i | -8.1* | i | -3 | i
CC(CN1CCN(Cc2ccccc2)CC1)c1ccccc1 (stereo not drawn) | i | i | i | -4 | i
COc1ccc(C(=O)N[C@H](C(=O)N2CCN(c3ccccc3F)CC2)C(C)C)cc1 | i | i | i | 4.9* | i
O=C1/C(=N\S(=O)(=O)c2cccs2)C([n+]2ccc(CCCc3ccccc3)cc2)=C([O-])c2ccccc21 | i | i | i | -10 | i
CCNC(=S)N1CCN(c2nc(CC)nc3sc4c(c23)CCCC4)CC1 | i | i | -12* | -14 | i
SMILES | KCNQ1 block | KCNK9 inh | KCNK3 inh | hERG rescue | KCNQ1 act
Cc1ccc(NC2Sc3ccccc3NC2=O)cc1Cl (stereo not drawn) | i | i | i | -5 | i
Cc1ccc(N(C(=O)Nc2ccccc2)C2=NCCC2)cc1 | i | i | i | -5 | i
CN(c1ccc(C(=O)NCCSCc2ccc(Cl)cc2)cc1)S(=O)(=O)c1ccccc1 | 6* | i | i | -5 | i
CC(C)(C)OC(=O)N1CCCC(C(=O)Nc2ccc(C(=O)N3CCOCC3)cc2)C1 (stereo not drawn) | nt | nt | i | nt | nt
COc1ccc(NC(=S)N2CCN(C/C=C/c3ccccc3)CC2)cc1 | i | i | i | -4 | i
NC(=S)Nc1nc2ccccc2s1 | i | i | i | -3 | 8*

Source: PubChem (Johns Hopkins Ion Channel Center)
